ChEMBL document CHEMBL1687928, “Discovery, optimization, and pharmacological characterization of novel heteroaroylphenylureas antagonists of C-C chemokine ligand 2 function” (J Med Chem, 2011)
The source made the active and inactive calls. No cut-off for these calls is given here.

How the values were obtained:
[1] = AUC (0 to 24 hrs) in rat at 5 mg/kg, po; type: ADME, organism-based; design: time < 24 hr, dose 5 mg/kg, route oral; conditions: plasma
CYP2C9 = CYP2C9 (Homo sapiens, UniProt P11712); assay: Inhibition of CYP2C9 at 1 uM; type: ADME
Mus musculus [2] = assay: Toxicity in ICR mouse assessed as occurrence of hypoactivity at 500 mg/kg, po administered as single dose; type: organism-based; design: dose 500 mg/kg, route oral; conditions: in vivo
Mus musculus [3] = assay: Antiinflammatory activity in complete Freund's adjuvant-induced C57BL/6 mouse assessed as delay in autoimmune encephalomyelitis disease progression at 30 mg/kg, po BID; type: functional
In short: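 MOG33-55 peptide emulsion given subcutaneously to C57BL/6 mice, with intravenous pertussis vaccine (350 ng) right after and again 48 h later. Compound dissolved at 4 mg/mL in 3% aqueous Tween 80 (stored at 4 C), or water as vehicle, given orally b.i.d. from the day of immunization (day 0). Mice monitored daily for disease onset and clinical score (0–5 scale).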

Rattus norvegicus [4] = assay: Oral bioavailability in rat at 5 mg/kg, po; type: ADME, organism-based; conditions: in vivo
In short: (§1)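 Rats, not fasted, received a single intravenous or oral dose.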

CYP2C19 [5] = molecular target: T1, CYP2C19 (Homo sapiens, UniProt P33261); assay: Inhibition of CYP2C19 at 100 uM; type: ADME
Mus musculus [6] = assay: Immunosuppressive activity in delayed-type hypersensitivity po dosed […] ICR mouse assessed as inhibition of sheep RBC-induced foot-pad swelling administered 1 hr prior and 2 hr after SRBC challenge measured on day 5 by Plethysmometer; type: functional, organism-based
Mus musculus [7] = assay: Toxicity in ICR mouse assessed as CNS excitation at 1000 mg/kg, po administered as single dose; type: organism-based; design: dose 1000 mg/kg, route oral; conditions: in vivo
CYP2C19 [8] = molecular target: T1, CYP2C19; assay: Inhibition of CYP2C19 at 1 uM; type: ADME
[9] = Aqueous solubility of the compound at pH 1.2; type: physicochemical
Mus musculus [10] = assay: Toxicity in ICR mouse assessed as vacuolar degeneration in liver at 300 mg/kg, po QD for 14 days; type: organism-based; design: dose 300 mg/kg, route oral; conditions: in vivo, 336 h
[11] = Cmax in rat at 30 mg/kg, po; type: ADME, organism-based; design: dose 30 mg/kg, route oral; conditions: in vivo
Mus musculus [12] = species: Mus musculus; assay: Antiinflammatory activity in Freund's adjuvant-induced C57BL/6 mouse assessed as decrease in inflammatory cell infiltrates in cerebellum; type: functional, organism-based
In short: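 C57BL/6 mice were immunized s.c. with a MOG33-55 peptide emulsion and given pertussis vaccine (350 ng i.v.) right away and again 48 h later. From day 0, compound in 3% aqueous Tween 80 (4 mg/mL) or water was dosed orally b.i.d. Tissue cellular infiltrate was scored 0–5, from few small perivascular/meningeal infiltrates up to very large extensive infiltrate.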

CYP3A4 = CYP3A4 (Homo sapiens, UniProt P08684); assay: Inhibition of CYP3A4 at 1 uM; type: ADME
Mus musculus [13] = assay: Toxicity in ICR mouse at 100 mg/kg, po administered as single dose; type: organism-based; design: dose 100 mg/kg, route oral; conditions: in vivo
[14] = AUC (0 to 24 hrs) in rat at 30 mg/kg, po; type: ADME, organism-based; design: time < 24 hr, dose 30 mg/kg, route oral; conditions: plasma
[15] = Aqueous solubility of the compound at pH 7.4; type: physicochemical
Mus musculus [16] = assay: Toxicity in ICR mouse assessed as increase in ALT level at 300 mg/kg, po QD for 14 days; type: organism-based; design: dose 300 mg/kg, route oral; conditions: in vivo, 336 h
In short: (§2)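 Repeated-dose study in 6-week-old male ICR mice. Vehicle or 30, 100 or 300 mg/kg was given orally once daily for 14 days. Survival, behavior, body weight and liver enzymes (AST, ALT) were monitored.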

Rattus norvegicus [17] = assay: Drug uptake in collagen-induced Lewis rat tarasal joints at 2 to 30 mg/kg, po measured 5 hrs after last dosing; type: functional, organism-based
In short: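 In the rat collagen-induced arthritis study (oral b.i.d. dosing for 28 days), compound concentration was measured in plasma, tarsal homogenates and thigh-bone marrow. Samples were taken 5 h after the last dose on day 28.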

[18] = Volume of distribution at steady state in rat at 5 mg/kg, iv; type: ADME, organism-based; design: dose 5 mg/kg, route intravenous; conditions: in vivo, read-out: Vdss; in short: as §1
CYP2D6 = CYP2D6 (Homo sapiens, UniProt P10635); assay: Inhibition of CYP2D6 at 100 uM; type: ADME
Mus musculus [19] = assay: Toxicity in ICR mouse at 30 mg/kg, po QD for 14 days; type: organism-based; design: dose 30 mg/kg, route oral; conditions: in vivo, 336 h; in short: as §2
Mus musculus [20] = assay: Toxicity in ICR mouse assessed as increase in feeding behavior at 1000 mg/kg, po administered as single dose; type: organism-based; design: dose 1000 mg/kg, route oral; conditions: in vivo

T1 sequence (P33261 whole entry): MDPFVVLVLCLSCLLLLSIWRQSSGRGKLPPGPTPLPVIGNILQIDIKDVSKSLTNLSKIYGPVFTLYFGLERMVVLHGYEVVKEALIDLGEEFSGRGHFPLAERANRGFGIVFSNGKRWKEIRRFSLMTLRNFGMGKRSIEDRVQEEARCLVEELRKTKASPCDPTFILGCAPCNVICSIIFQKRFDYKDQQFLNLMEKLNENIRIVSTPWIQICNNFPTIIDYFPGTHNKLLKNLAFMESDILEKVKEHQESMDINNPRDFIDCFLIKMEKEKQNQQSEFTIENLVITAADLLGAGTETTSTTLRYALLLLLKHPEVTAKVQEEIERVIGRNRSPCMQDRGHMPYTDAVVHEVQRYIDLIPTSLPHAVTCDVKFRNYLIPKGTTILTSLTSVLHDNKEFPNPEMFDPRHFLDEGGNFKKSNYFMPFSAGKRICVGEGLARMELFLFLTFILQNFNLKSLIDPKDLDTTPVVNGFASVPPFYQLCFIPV
Chain of CYP2C9 (P11712 whole entry): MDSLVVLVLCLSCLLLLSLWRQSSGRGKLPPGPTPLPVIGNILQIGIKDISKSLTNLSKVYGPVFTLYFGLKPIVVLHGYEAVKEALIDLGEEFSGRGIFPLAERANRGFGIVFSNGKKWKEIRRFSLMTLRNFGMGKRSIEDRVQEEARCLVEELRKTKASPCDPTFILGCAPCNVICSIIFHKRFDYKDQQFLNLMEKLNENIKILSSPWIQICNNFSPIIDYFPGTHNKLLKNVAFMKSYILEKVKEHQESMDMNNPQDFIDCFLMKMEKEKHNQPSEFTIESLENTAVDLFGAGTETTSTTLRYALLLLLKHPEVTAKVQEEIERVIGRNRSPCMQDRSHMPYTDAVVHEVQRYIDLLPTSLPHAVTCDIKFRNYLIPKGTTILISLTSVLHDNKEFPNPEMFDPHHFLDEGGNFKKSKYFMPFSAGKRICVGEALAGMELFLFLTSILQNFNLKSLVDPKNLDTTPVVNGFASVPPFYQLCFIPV
Chain of CYP2D6 (P10635 whole entry): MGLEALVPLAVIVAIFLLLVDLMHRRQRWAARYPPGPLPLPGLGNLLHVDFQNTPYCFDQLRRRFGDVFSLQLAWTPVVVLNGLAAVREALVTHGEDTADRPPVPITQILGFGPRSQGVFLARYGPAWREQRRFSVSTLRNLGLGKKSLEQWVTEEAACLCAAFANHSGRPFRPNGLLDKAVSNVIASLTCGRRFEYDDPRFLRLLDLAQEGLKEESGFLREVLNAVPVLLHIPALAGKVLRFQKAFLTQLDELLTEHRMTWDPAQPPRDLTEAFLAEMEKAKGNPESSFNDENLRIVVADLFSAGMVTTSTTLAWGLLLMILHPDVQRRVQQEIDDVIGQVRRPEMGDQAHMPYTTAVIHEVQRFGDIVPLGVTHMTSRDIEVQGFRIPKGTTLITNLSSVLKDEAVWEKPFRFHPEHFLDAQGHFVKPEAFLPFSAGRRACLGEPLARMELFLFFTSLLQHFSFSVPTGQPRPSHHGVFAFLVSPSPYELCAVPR
Chain of CYP3A4 (P08684 whole entry): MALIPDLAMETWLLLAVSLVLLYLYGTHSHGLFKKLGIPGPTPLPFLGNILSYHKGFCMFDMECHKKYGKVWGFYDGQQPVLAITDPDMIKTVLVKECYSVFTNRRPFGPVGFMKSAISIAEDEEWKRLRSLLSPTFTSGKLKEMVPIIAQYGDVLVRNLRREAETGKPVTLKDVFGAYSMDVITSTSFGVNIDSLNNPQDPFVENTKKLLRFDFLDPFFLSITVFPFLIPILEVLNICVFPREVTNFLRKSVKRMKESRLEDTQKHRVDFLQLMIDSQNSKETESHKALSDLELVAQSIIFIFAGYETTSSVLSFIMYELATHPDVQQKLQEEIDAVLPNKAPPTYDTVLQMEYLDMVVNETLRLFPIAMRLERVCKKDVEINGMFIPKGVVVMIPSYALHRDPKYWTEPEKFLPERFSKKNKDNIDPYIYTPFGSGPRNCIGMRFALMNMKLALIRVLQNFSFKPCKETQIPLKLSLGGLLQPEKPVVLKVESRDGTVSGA

## Cc1nn(C)c2nc(N(C)CCN(C)C)c(C(=O)NC(=O)Nc3cccc(OC(C)C)c3)cc12.Cl
[1]
  AUC(0-t) at 24 h: 1620 ng·h/mL
CYP2C9
  inhibition at 1 µM: 11%
Mus musculus [2]
  Activity: Toxic
Mus musculus [3]
  Activity: 32.7 days
Rattus norvegicus [4]
  F: 60%
CYP2C19 [5]
  inhibition at 100 µM: 34%
Mus musculus [6]
  Activity: Active
Mus musculus [7]
  Activity: Toxic
CYP2C19 [8]
  inhibition at 1 µM: -8%
[9]
  solubility: 31.3 µg/mL
Mus musculus [10]
  Activity: Toxic
[11]
  Cmax: 383 ng/mL
Mus musculus [12]
  Activity: Active
CYP3A4
  inhibition at 1 µM: 4%
Mus musculus [13]
  Activity: Non-toxic
[14]
  AUC(0-t) at 24 h: 5570 ng·h/mL
[15]
  solubility: 7.8 µg/mL
Mus musculus [16]
  Activity: Toxic
Rattus norvegicus [17]
  Drug uptake: Active
[18]
  Vd: 9.9 L/kg
CYP2D6
  inhibition at 100 µM: 73%
Mus musculus [19]
  Activity: Non-toxic
Mus musculus [20]
  Activity: Toxic
